Experimental data from ChEMBL document CHEMBL1125653, “Synthesis and pharmacological evaluation of a major metabolite of ameltolide, a potent anticonvulsant” (1991).

Tests used:
Assay type in all cases: functional
Mus musculus [1] = assay: Anticonvulsant effect by maximal electroshock assay in mice after intravenous administration.
Summary of the method: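 Male CF-1 mice, 18–26 g. Compounds dissolved in 2.5% ethanol–2.5% emulphor/water and injected into the tail vein 5 min before MES: 50 mA ac, 0.1 s, corneal electrodes. Absence of tonic hindlimb extension scored as protection. Groups of 12 mice per dose; ED50 with 95% confidence limits calculated from dose–effect data.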

Mus musculus [2] = assay: Anticonvulsant effect by maximal electroshock assay in mice after peroral administration.; conditions: po
Summary of the method: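 Male CF-1 mice, 18–26 g, fasted from food and water 1.5 h; compounds suspended in 5% acacia/water, given orally at 0.01 mL/g. Tested at each compound's time of peak effect. MES: 50 mA ac for 0.1 s via corneal electrodes; protection = no hindlimb tonic extension. Groups of 12 mice at several doses; ED50 and 95% confidence limits computed from dose–effect data.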

Mus musculus [3] = assay: Time to peak anticonvulsant effect was measured after oral dosing in mice.
Summary of the method: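 Time to peak anticonvulsant effect in MES-tested male CF-1 mice after oral dosing (5% acacia/water suspension, 0.01 mL/g, 1.5 h fasted). Used to set the test time for the oral ED50 determinations.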

Mus musculus [4] = assay: Anticonvulsant effect by horizontal screen assay in mice after peroral administration.; conditions: po, in the assay text read “Neurological impairment” for “Anticonvulsant effect”
Summary of the method: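 Neurological impairment in previously trained male CF-1 mice (18–26 g) after oral dosing in 5% acacia/water (0.01 mL/g; 1.5 h food and water deprivation). Each mouse placed on a 13 × 13 cm no. 4 mesh wire screen, which was rotated 180°. Scored on whether it climbed back to the top within 1 min. Groups of 12 per dose; ED50 with 95% confidence limits.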

[5] = Protective index measured as the ratio of HS ED50/MES ED50 values.
Summary of the method: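 Ratio of oral horizontal-screen ED50 to oral MES ED50 in male CF-1 mice. Both ED50s were derived from groups of 12 mice given compound suspended in 5% acacia/water.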

Question: For `CC(=O)Nc1ccc(C(=O)Nc2c(C)cccc2CO)cc1`, which ED50 (Mus musculus [1]) is on record?
Answer: > 80 mg/kg

Question: And the ED50 (Mus musculus [2])?
Answer: > 100 mg/kg

Question: What about the TPE (Mus musculus [3]) of the same compound?
Answer: 1 h

Question: With `CC(=O)Nc1ccc(C(=O)Nc2c(C)cccc2C)cc1` as the compound, how does the ED50 (Mus musculus [4]) read?
Answer: 96.4 mg/kg

Question: And the ED50 (Mus musculus [1])?
Answer: 19.9 mg/kg

Question: What about the ED50 (Mus musculus [2]) of the same compound?
Answer: 4.7 mg/kg

Question: What about the TPE (Mus musculus [3]) of the same compound?
Answer: 2 h

Question: What about the Protective index [5] of the same compound?
Answer: 21

Question: Which results are given for `O=C1NC(=O)C(c2ccccc2)(c2ccccc2)N1` [PHENYTOIN]?
Answer: ED50 (Mus musculus [4]): 83.7 mg/kg; ED50 (Mus musculus [2]): 8.1 mg/kg; TPE (Mus musculus [3]): 2 h

Question: What does the source list for `Cc1cccc(CO)c1NC(=O)c1ccc(N)cc1`?
Answer: ED50 (Mus musculus [4]): 66 mg/kg; ED50 (Mus musculus [1]): 3.9 mg/kg; ED50 (Mus musculus [2]): 10.9 mg/kg; TPE (Mus musculus [3]): 1 h; Protective index [5]: 6

Question: With `Cc1cccc(C)c1NC(=O)c1ccc(N)cc1` [AMELTOLIDE] as the compound, how does the ED50 (Mus musculus [4]) read?
Answer: 23 mg/kg

Question: And the ED50 (Mus musculus [1])?
Answer: 19.9 mg/kg

Question: And the ED50 (Mus musculus [2])?
Answer: 1.4 mg/kg

Question: And the TPE (Mus musculus [3])?
Answer: 0.5 h

Question: What about the Protective index [5] of the same compound?
Answer: 13
